# In ChEMBL document CHEMBL4311980, “Discovery of 2-isoxazol-3-yl-acetamide analogues as heat shock protein 90 (HSP90) inhibitors with significant anti-HIV activity” (Eur J Med Chem, 2019):
# Key:
# [1] = Cytotoxicity against human TZM-bl cells assessed as maximum non-cytotoxic concentration after 48 hrs by MTT assay; assay type: cell-based; details: read-out: MNCC
# Summary of the method: (§1)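 Cells were seeded at 25,000/well in complete medium with compound at different concentrations, with untreated and DMSO controls, and incubated 48 h. MTT (5 mg/mL stock) was added for 4 h at 37 °C in the dark. Formazan was dissolved in isopropanol and A570 read. CC50 and highest non-cytotoxic concentration were derived from this assay.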
# [2] = Cytotoxicity against human CEM-GFP cells assessed as reduction in cell viability after 48 hrs by MTT assay; assay type: cell-based; summary of the method: as §1
# [3] = test system: Human immunodeficiency virus 1; test: Antiviral activity against HIV-1 NL4-3 infected in human CEM-GFP cells assessed as suppression of viral replication by measuring reduction in p24 level measured at 72 hrs post-infection by ELISA; assay type: functional, organism-based; details: Human immunodeficiency virus 1, NL4-3, CEM-GFP
# Summary of the method: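 Cells were incubated with 0.5 MOI virus in the presence of polybrene at 37 °C for 4 h with intermittent mixing, then washed and plated in complete RPMI-1640. Compound added at different concentrations, with untreated and DMSO controls. PBMC were PHA-activated. Supernatant p24 measured by capture ELISA (A450) at 72 h. % inhibition calculated relative to untreated cells.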
# [4] = test system: Human immunodeficiency virus 1; test: Antiviral activity against HIV-1 NL4-3 infected in human TZM-bl cells assessed as reduction in viral replication at 1000 nM measured at 48 hrs post-infection by steady-glo reporter gene assay relative to control; assay type: functional; details: Human immunodeficiency virus 1, NL4-3, TZM-bl
# Summary of the method: (§2)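 TZM-bl cells (0.15×10^6/well) were infected with 0.5 MOI HIV-1 NL4-3 12 h after seeding and treated at the highest non-cytotoxic concentration, which was set by MTT assay. At 48 h post-infection, cells were lysed and mixed 1:1 with Steady-Glo substrate, and luminescence was read.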
# [5] = Therapeutic index, ratio of CC50 for human CEM-GFP cells to IC50 for antiviral activity against HIV-1 NL4-3 infected in human CEM-GFP cells; assay type: toxicity, cell-based; details: read-out: Ratio CC50/IC50
# Summary of the method: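 IC50 was determined from p24 ELISA 72 h after 0.5 MOI HIV-1 NL4-3 infection with compound at different concentrations. Therapeutic index = CC50/IC50.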
# [6] = test system: Human immunodeficiency virus 1; test: Antiviral activity against HIV1 NL4-3 infected in human TZM-bl cells assessed as reduction in viral replication at 500 nM measured at 48 hrs post-infection by steady-glo reporter gene assay relative to control; assay type: functional; details: Human immunodeficiency virus 1, NL4-3, TZM-bl; summary of the method: as §2
# [7] = test system: Human immunodeficiency virus 1; test: Antiviral activity against HIV1 NL4-3 infected in human TZM-bl cells assessed as reduction in viral replication at 100 nM measured at 48 hrs post-infection by steady-glo reporter gene assay relative to control; assay type: functional; details: Human immunodeficiency virus 1, NL4-3, TZM-bl; summary of the method: as §2
Compound,IC50 [3] [µM],MNTC at 48 h [1] [nM],CC50 at 48 h [2] [µM],inhibition at 1 µM [4] [%],selectivity ratio [5],inhibition at 0.5 µM [6] [%],inhibition at 0.1 µM [7] [%]
Cc1ccccc1NC(=O)Cc1cc(-c2ccccc2)on1,,1000,,23.5,,,
O=C(Cc1cc(-c2ccccc2)on1)Nc1ccc(Cl)cc1,,100,,,,,49
COc1ccc(-c2cc(CC(=O)Nc3cccc(C)c3)no2)cc1,0.284,1000,15.7,95.5,55.1,,

# Second part, led by results:
IC50 [3] [µM],Compound,MNTC at 48 h [1] [nM],CC50 at 48 h [2] [µM],inhibition at 1 µM [4] [%],selectivity ratio [5],inhibition at 0.5 µM [6] [%],inhibition at 0.1 µM [7] [%]
0.0868,Cc1ccc(NC(=O)Cc2cc(-c3ccccc3)on2)cc1,1000,44,98.4,507,,
0.0871,O=C(Cc1cc(-c2ccccc2)on1)Nc1ccc(F)cc1,500,11.8,,136,85.4,
